Laboratory results: ChEMBL document CHEMBL2203014, “Structure-Based Design of Potent and Selective CK1γ Inhibitors” (ACS Med Chem Lett, 2012)

Assays:
[1] = target: Glycogen synthase kinase-3 beta (Homo sapiens, UniProt P49841)
[2] = target: T1, Casein kinase I isoform gamma-2 (Homo sapiens, UniProt P78368)
[3] = target: Casein kinase I isoform delta (Homo sapiens, UniProt P48730)
[4] = target: Casein kinase I isoform alpha (Homo sapiens, UniProt P48729); assay: Inhibition of CK1-alpha using biotin[long chain]-KKRRRAL{pS}VATLPGL substrate in presence of 8 uM ATP
[5] = Plasma concentration in HEK-293 cells xenografted in nude mouse at 50 mg/kg, po after 6 hrs; type: ADME, organism-based, HEK293; design: dose 50 mg/kg, route oral
Summary of the method: (§1)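 Athymic nude mice carried subcutaneous tumors of HEK293 cells constitutively expressing LRP6 with doxycycline-inducible CK1γ. Doxycycline (0.5 mg/mL) was given in drinking water for 24 h to stimulate LRP6 phosphorylation, then compound was dosed orally at 50 mg/kg. Tumor and plasma were collected 6 h post-dose. Tumor phospho-LRP6 was quantified by electrochemiluminescent assay, and plasma total and unbound exposure were determined.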

[6] = target: T1, Casein kinase I isoform gamma-2; assay: Inhibition of CK1-gamma2 in human RKO cell assessed as inhibition of Wnt3a-induced Wnt signaling treated 1 hr prior to Wnt3a ligand addition measured after 18 to 24 hrs by luciferase reporter gene assay
[7] = Plasma protein binding in mouse; type: ADME, cell-free; conditions: read-out: PPB (converted)
[8] = Intrinsic clearance in rat liver microsomes at 1 uM after 30 mins; type: ADME, Microsome; conditions: read-out: CLH
Summary of the method: (§2)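 Liver microsome turnover (human or rat): compound at 1 μM incubated with microsomes for 30 min. Intrinsic clearance reported in μL/(min·mg).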

Plasma = assay: Unbound concentration in HEK293 cells xenografted in nude mouse at 50 mg/kg, po after 6 hrs; type: ADME, organism-based; design: dose 50 mg/kg, route oral; conditions: in vivo
Summary of the method: as §1

[9] = Plasma protein binding in rat; type: ADME, cell-free; conditions: read-out: PPB (converted)
[10] = Half life in […] mouse at 30 mg/kg, po; type: ADME, organism-based; design: dose 30 mg/kg, route oral; conditions: in vivo
Summary of the method: (§3)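 Oral PK in male CD1 mice, 3 animals per study, dosed at 30 mg/kg po. Vehicle: 10.0% Pluronic F68 / 30.0% HPBCD / 60.0% water with MSA, pH 2.5. Cmax, t1/2, Tmax and AUC were taken from plasma exposure.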

[11] = Selectivity ratio of IC50 for CK1-delta to IC50 for CK1-gamma2
[12] = Cmax in […] mouse at 30 mg/kg, po; type: ADME, organism-based; design: dose 30 mg/kg, route oral; conditions: in vivo
Summary of the method: as §3

[13] = AUC in […] mouse at 30 mg/kg, po; type: ADME, organism-based; design: dose 30 mg/kg, route oral; conditions: plasma
Summary of the method: as §3

[14] = target: T1, Casein kinase I isoform gamma-2; assay: Inhibition of human CK1-gamma2 in HEK293 cells assessed as inhibition of doxcycline-induced LRP6 phosphorylation after 2 hrs by electrochemiluminescence analysis; type: cell-based
[15] = Selectivity ratio of IC50 for CK1-alpha to IC50 for CK1-gamma2
[16] = Tmax in […] mouse at 30 mg/kg, po; type: ADME, organism-based; design: dose 30 mg/kg, route oral; conditions: in vivo
Summary of the method: as §3

[17] = Intrinsic clearance in human liver microsomes at 1 uM after 30 mins; type: ADME, Microsome; conditions: read-out: CLH
Summary of the method: as §2

Mus musculus = assay: Inhibition of CK1-gamma-mediated LRP6 phosphorylation in HEK293 cells xenografted in nude mouse at 50 mg/kg, po after 6 hrs by electrochemiluminescent assay; type: functional; conditions: HEK293, 6 h
Summary of the method: as §1

Casein kinase I isoform alpha, sequence (P48729 whole entry, canonical isoform): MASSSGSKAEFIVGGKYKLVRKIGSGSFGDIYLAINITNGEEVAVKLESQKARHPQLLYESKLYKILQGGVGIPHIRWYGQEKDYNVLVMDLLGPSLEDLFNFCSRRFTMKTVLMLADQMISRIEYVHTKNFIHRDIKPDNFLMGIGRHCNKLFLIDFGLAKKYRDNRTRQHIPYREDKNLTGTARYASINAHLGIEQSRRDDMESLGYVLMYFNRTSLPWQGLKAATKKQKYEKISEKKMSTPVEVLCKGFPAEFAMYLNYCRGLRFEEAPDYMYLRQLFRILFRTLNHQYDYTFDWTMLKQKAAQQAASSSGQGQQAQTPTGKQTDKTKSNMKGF
T1 sequence (P78368 whole entry, canonical isoform): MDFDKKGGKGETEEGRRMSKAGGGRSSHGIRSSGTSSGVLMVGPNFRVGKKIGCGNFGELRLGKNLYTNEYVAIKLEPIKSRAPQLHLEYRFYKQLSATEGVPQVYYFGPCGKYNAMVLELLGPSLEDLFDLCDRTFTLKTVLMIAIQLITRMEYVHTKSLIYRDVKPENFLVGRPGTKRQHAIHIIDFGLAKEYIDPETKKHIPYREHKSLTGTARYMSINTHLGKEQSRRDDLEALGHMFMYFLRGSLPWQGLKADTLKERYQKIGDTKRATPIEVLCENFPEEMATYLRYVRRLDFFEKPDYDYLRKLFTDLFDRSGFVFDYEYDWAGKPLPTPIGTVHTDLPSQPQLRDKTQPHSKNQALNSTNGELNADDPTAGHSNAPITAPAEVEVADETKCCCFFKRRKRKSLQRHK
Glycogen synthase kinase-3 beta, sequence (P49841 whole entry, canonical isoform): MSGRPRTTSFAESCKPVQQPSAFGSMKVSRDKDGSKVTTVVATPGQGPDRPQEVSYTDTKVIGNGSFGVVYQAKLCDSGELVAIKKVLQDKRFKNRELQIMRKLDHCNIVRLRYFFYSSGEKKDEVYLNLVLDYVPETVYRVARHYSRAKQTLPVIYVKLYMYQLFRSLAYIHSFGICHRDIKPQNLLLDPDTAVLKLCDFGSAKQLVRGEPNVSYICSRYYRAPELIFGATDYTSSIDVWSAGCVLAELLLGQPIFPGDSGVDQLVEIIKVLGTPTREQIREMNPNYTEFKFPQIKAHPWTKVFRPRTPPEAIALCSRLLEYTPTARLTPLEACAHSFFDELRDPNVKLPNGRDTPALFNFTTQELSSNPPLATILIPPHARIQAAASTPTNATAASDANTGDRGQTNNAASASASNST
Casein kinase I isoform delta, sequence (P48730 whole entry, canonical isoform): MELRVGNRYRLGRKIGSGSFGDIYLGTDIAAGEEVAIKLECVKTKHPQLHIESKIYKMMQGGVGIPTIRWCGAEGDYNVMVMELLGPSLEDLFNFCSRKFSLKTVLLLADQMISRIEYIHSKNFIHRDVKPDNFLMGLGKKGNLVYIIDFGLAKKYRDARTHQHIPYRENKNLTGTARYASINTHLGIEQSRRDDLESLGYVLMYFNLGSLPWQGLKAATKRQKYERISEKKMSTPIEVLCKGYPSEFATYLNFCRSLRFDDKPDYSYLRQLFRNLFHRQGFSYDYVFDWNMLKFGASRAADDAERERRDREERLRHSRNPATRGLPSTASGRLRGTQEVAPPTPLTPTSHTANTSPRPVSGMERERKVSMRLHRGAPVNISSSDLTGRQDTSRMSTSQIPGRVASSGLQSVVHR

Row | SMILES | IC50 [1] [nM] | IC50 [2] [nM] | IC50 [3] [nM] | IC50 [4] [nM] | IC50 [6] [nM] | Ratio IC50 [15] | further results
1 | COc1cnc(/C=C/c2ccc(F)cc2)nc1-c1cc2c([nH]1)CCNC2=O | 1220 | 50 | – | – | – | – | –
2 | COc1cnc(NCc2ccccc2)nc1-c1cc2c([nH]1)CCNC2=O | 98 | 33 | 22 | 19 | – | – | –
3 | COc1cnc(COc2ccc(F)c(F)c2)cc1-c1cc2c([nH]1)CCNC2=O | 10800 | 5 | 40 | 251 | 254 | 50 | concentration at 6 h [5]: 2700 nM; fraction unbound [7]: 0.049; microsomal CLint at 1 µM [8]: 46 µL/min/mg; Concentration (Plasma): 130 nM; fraction unbound [9]: 0.031; half-life [10]: 2.7 h; Ratio IC50 [11]: 8; Cmax [12]: 9720 nM; AUC [13]: 15.4 µM·h; IC50 [14]: 200 nM; Tmax [16]: 0.33 h; microsomal CLint at 1 µM [17]: 59 µL/min/mg; inhibition in vivo at 50 mg/kg (Mus musculus): 42%
4 | COc1cnc(COc2ccc(F)cc2F)cc1-c1cc2c([nH]1)CCNC2=O | 4000 | 3 | 36 | 225 | 394 | 75 | Ratio IC50 [11]: 12
5 | COc1cnc(-c2cnc3ccccc3c2)nc1-c1cc2c([nH]1)CCNC2=O | 1.49 | 8 | 68 | 9 | > 3330 | 1 | Ratio IC50 [11]: 8; IC50 [14]: 348 nM
6 | COc1cnc(CCc2ccc(F)cc2)nc1-c1cc2c([nH]1)CCNC2=O | 25600 | 17 | – | – | – | – | –
7 | COc1cnc(COc2ccc(F)cc2)nc1-c1cc2c([nH]1)CCNC2=O | 1120 | 24 | 58 | 146 | – | 6 | –
8 | COc1cnc(Nc2ccccc2)nc1-c1cc2c([nH]1)CCNC2=O | 16 | 8 | – | – | – | – | –
9 | COc1cnc(COc2ccc(F)cc2C)cc1-c1cc2c([nH]1)CCNC2=O | 53300 | 3 | 59 | 442 | 537 | 147 | Ratio IC50 [11]: 20

Continued, in another order:

Row | IC50 [1] [nM] | IC50 [2] [nM] | IC50 [3] [nM] | IC50 [4] [nM] | IC50 [6] [nM] | Ratio IC50 [15] | SMILES | further results
10 | > 62500 | 853 | 4860 | 18500 | – | – | COc1cnc(Oc2ccccc2)nc1-c1cc2c([nH]1)CCNC2=O | –
11 | > 62500 | – | – | – | – | – | COc1cnc(CCc2ccc(F)cc2)cc1-c1cc2c([nH]1)CCNC2=O | –
12 | 7830 | 5 | – | – | 584 | – | COc1cnc(COc2ccc(F)cc2)cc1-c1cc2c([nH]1)CCNC2=O | –
13 | 38100 | 4 | – | – | 44 | – | COc1cnc(COc2cc(F)c(F)cc2C)cc1-c1cc2c([nH]1)CCNC2=O | fraction unbound [7]: 0.008; microsomal CLint at 1 µM [8]: 106 µL/min/mg; half-life [10]: 1.4 h; Cmax [12]: 560 nM; AUC [13]: 2.1 µM·h; IC50 [14]: 87 nM; Tmax [16]: 1.17 h; microsomal CLint at 1 µM [17]: 177 µL/min/mg
14 | > 30000 | 80 | 168 | 95 | – | – | COc1cnc(OCc2ccc(F)cc2)nc1-c1cc2c([nH]1)CCNC2=O | –
